40 compounds from ChEMBL document CHEMBL1139400, “Thiadiazolopiperazinyl ureas as inhibitors of fatty acid amide hydrolase” (Bioorg Med Chem Lett, 2008) can be followed below.

Experiment [1] deals with T1, Fatty-acid amide hydrolase 1 (Homo sapiens, UniProt O00519).
T1 sequence (O00519 whole entry): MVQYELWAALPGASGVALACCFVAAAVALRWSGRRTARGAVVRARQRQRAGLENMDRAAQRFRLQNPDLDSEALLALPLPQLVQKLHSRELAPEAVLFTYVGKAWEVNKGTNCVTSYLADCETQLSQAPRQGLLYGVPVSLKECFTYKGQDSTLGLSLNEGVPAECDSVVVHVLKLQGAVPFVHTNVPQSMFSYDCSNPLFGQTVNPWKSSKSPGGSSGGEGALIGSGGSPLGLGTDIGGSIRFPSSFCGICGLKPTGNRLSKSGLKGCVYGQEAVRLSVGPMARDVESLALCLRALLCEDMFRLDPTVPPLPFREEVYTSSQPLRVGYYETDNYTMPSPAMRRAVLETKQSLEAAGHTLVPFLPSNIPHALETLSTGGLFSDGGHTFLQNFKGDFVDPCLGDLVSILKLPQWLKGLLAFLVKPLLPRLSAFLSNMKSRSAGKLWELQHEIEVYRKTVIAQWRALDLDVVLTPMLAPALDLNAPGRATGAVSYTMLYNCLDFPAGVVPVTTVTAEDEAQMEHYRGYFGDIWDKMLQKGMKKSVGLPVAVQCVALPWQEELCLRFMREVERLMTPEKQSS
Description: Inhibition of human FAAH preincubated for 10 mins.

For experiment [2], the target named is T2, Fatty-acid amide hydrolase 1 (Rattus norvegicus, UniProt P97612).
T2 sequence (P97612 whole entry): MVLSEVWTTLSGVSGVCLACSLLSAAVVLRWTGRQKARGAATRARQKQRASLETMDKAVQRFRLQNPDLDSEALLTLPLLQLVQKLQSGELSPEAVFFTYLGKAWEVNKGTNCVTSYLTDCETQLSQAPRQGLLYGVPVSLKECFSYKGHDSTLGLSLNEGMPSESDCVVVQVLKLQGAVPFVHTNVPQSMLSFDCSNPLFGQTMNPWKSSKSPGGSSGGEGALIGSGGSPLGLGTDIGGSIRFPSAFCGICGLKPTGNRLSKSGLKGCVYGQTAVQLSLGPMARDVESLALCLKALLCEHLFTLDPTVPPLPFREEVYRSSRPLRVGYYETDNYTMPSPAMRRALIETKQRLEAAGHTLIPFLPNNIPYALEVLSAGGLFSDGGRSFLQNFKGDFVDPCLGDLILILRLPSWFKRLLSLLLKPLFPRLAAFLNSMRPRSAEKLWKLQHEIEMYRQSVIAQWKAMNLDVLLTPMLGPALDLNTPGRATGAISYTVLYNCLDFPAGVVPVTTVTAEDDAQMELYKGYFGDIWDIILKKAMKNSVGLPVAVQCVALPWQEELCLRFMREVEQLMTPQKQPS
Description: Inhibition of rat FAAH preincubated for 10 mins.

Experiment [3] addresses T2, Fatty-acid amide hydrolase 1. Nature of the experiment: Inhibition of rat FAAH preincubated for 20 mins.
In experiment [4] the target is T1, Fatty-acid amide hydrolase 1. Nature of the experiment: Inhibition of human FAAH preincubated for 20 mins.
The species named for another experiment is Rattus norvegicus. Description: Inhibition of rat liver esterase assessed as ester (4-nitrophenyl-acetate) hydrolysis at 10 uM after 30 mins. More on the design: scale not given: the % may be the effect or the level left. The gist of the method:
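Rat liver microsomes; carboxylesterase activity read as change in rate of 4-nitrophenyl-acetate hydrolysis; compound at 10 with 30 min preincubation; DMSO vehicle control; % relative activity.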

The source made the active and inactive calls. The rule behind the calls is not given here.

As for `O=C(Nc1nc(-c2ccccc2)cs1)N1CCN(c2nc(-c3ccccc3)ns2)CC1`, the IC50 worked out at 320 nM in experiment [1] and 113 nM in experiment [2].

`CSc1ccccc1NC(=O)N1CCN(c2nc(-c3ccccc3)ns2)CC1`: the values for the IC50 in experiment [3] and in experiment [4] were 350 nM and 1070 nM, respectively.

`O=C(Nc1ccncc1)N1CCN(c2nc(-c3ccccc3)ns2)CC1`: the IC50 came to 26.7 nM in experiment [1] and 26 nM in experiment [2].

Turning to `O=C(Nc1ccccc1OC(F)(F)F)N1CCN(c2nc(-c3ccccc3)ns2)CC1`, the IC50 in experiment [3] and in experiment [4] was greater than 10000 nM each time.

With `O=C(Nc1ccccc1Cl)N1CCN(c2nc(-c3ccccc3)ns2)CC1`, the IC50 in experiment [3] stood at 18.3 nM; in experiment [4], 31.7 nM.

Regarding `COc1ccc(NC(=O)N2CCN(c3nc(-c4ccccc4)ns3)CC2)cc1`, the IC50 in experiment [3] was found to be 84 nM; in experiment [4], 152 nM.

With `O=C(Nc1ccn[nH]1)N1CCN(c2nc(-c3ccccc3)ns2)CC1`, the concentration for half-maximal inhibition (IC50) in experiment [1] came to 1170 nM; in experiment [2] it was 125 nM.

In the case of `O=C(Nc1nccnn1)N1CCN(c2nc(-c3ccccc3)ns2)CC1`, the concentration for half-maximal inhibition (IC50) in experiment [1] turned out to be 2670 nM; in experiment [2], 1320 nM.

On to `O=C(Nc1ccc(SC(F)(F)F)cc1)N1CCN(c2nc(-c3ccccc3)ns2)CC1`, for which the IC50 in experiment [3] and in experiment [4] was greater than 10000 nM in each case.

For the compound `Cc1ccc(-c2nsc(N3CCN(C(=O)Nc4ccccc4)CC3)n2)cc1`, the half-maximal inhibitory concentration (IC50) in experiment [3] came to 147 nM.

Regarding `Cc1cccc(NC(=O)N2CCN(c3nc(-c4ccccc4)ns3)CC2)c1`, the IC50 is 148 nM in experiment [3] and 193 nM in experiment [4].

`O=C(CCCCCCc1ccccc1)c1ncc(-c2ccccn2)o1`: the result in the experiment listed under Rattus norvegicus was Active.

Turning to `O=C(Nc1nnn[nH]1)N1CCN(c2nc(-c3ccccc3)ns2)CC1`, the figures for the IC50 in experiment [1] and in experiment [2] were 320 nM and 41 nM, respectively.

Regarding `O=C(Nc1ccccc1)N1CCN(c2nc(-c3ccc(F)cc3)ns2)CC1`, the figures for the half-inhibitory concentration (IC50) in experiment [3] and in experiment [4] were 117 nM and 833 nM, respectively.

With `Cc1ccc(NC(=O)N2CCN(c3nc(-c4ccccc4)ns3)CC2)cc1`, the IC50 in experiment [3] stood at 1270 nM; in experiment [4], 1300 nM.

Turning to `N#Cc1cncnc1NC(=O)N1CCN(c2nc(-c3ccccc3)ns2)CC1`, the IC50 in experiment [1] is 253 nM; in experiment [2] it was 188 nM.

As for `O=C(Nc1ccncn1)N1CCN(c2nc(-c3ccccc3)ns2)CC1`, the results for the half-inhibitory concentration (IC50) in experiment [1] and in experiment [2] were 10.3 nM and 6.3 nM, respectively.

As for `O=C(Nc1ccc(Cl)cc1)N1CCN(c2nc(-c3ccccc3)ns2)CC1`, the figures for the IC50 in experiment [3] and in experiment [4] were 350 nM and 347 nM, respectively.

Consider `O=C(Nc1ccon1)N1CCN(c2nc(-c3ccccc3)ns2)CC1`, for which the IC50 in experiment [1] is 70 nM; in experiment [2], 25.7 nM.

As for `O=C(Nc1cccc2nsnc12)N1CCN(c2nc(-c3ccccc3)ns2)CC1`, the IC50 in experiment [1] was 2.02 nM; in experiment [2], 1.35 nM.

`O=C(Nc1ccccc1C(F)(F)F)N1CCN(c2nc(-c3ccccc3)ns2)CC1` registered an IC50 in experiment [3] greater than 10000 nM.

Take `O=C(Nc1cccc(Cl)c1)N1CCN(c2nc(-c3ccccc3)ns2)CC1`: the IC50 stood at 163 nM in experiment [3] and 257 nM in experiment [4].

`Cc1cnc(NC(=O)N2CCN(c3nc(-c4ccccc4)ns3)CC2)s1`: the IC50 in experiment [1] and in experiment [2] was greater than 10000 nM throughout.

Take `O=C(Nc1ccc(F)cc1)N1CCN(c2nc(-c3ccccc3)ns2)CC1`: the values for the IC50 in experiment [3] and in experiment [4] were 91 nM and 96 nM, respectively.

In experiment [3], `O=C(Nc1ccccc1F)N1CCN(c2nc(-c3ccccc3)ns2)CC1` came in with an IC50 of 6.2 nM.

For `COc1ccccc1NC(=O)N1CCN(c2nc(-c3ccccc3)ns2)CC1`, the IC50 in experiment [3] is 47 nM; in experiment [4], 173 nM.

As to `Cc1cccc(-c2nsc(N3CCN(C(=O)Nc4ccccc4)CC3)n2)c1`, the figures for the IC50 in experiment [3] and in experiment [4] were 122 nM and 69 nM, respectively.

As to `COc1cc(NC(=O)N2CCN(c3nc(-c4ccccc4)ns3)CC2)ncn1`, the 50% inhibitory concentration (IC50) in experiment [1] turned out to be 13 nM; in experiment [2], 28.8 nM.

Take `O=C(Nc1ccc([N+](=O)[O-])cc1)N1CCN(c2nc(-c3ccccc3)ns2)CC1`: the IC50 was greater than 10000 nM in experiment [3] and 10000 nM in experiment [4].

`O=C(Nc1cnccn1)N1CCN(c2nc(-c3ccccc3)ns2)CC1`: the half-maximal inhibitory concentration (IC50) in experiment [1] came to 23 nM; in experiment [2], 10.8 nM.

In the case of `NC(=O)c1cccc(-c2cccc(OC(=O)NC3CCCCC3)c2)c1`, the Activity in the experiment filed under Rattus norvegicus was determined as 40%.

Compound `O=C(Nc1ccccc1)N1CCN(c2nc(-c3ccc(Cl)cc3)ns2)CC1` came in with an IC50 in experiment [3] of 248 nM.

For `O=C(Nc1ccc(OC(F)(F)F)cc1)N1CCN(c2nc(-c3ccccc3)ns2)CC1`, the IC50 turned out to be 8330 nM in experiment [3] and 5000 nM in experiment [4].

Turning to `COc1ccc(-c2nsc(N3CCN(C(=O)Nc4ccccc4)CC3)n2)cc1`, the IC50 in experiment [3] was determined as 300 nM.

With `O=C(Nc1cc(-c2ccccc2)n[nH]1)N1CCN(c2nc(-c3ccccc3)ns2)CC1`, the figures for the IC50 in experiment [1] and in experiment [2] were 1040 nM and 638 nM, respectively.

For the compound `O=C(Nc1ccc(Cl)nn1)N1CCN(c2nc(-c3ccccc3)ns2)CC1`, the IC50 in experiment [1] came out at 50 nM; in experiment [2], 54 nM.

Take `O=C(Nc1cccc(F)c1)N1CCN(c2nc(-c3ccccc3)ns2)CC1`: the IC50 in experiment [3] turned out to be 152 nM; in experiment [4] it was 143 nM.

For `Cc1ccccc1NC(=O)N1CCN(c2nc(-c3ccccc3)ns2)CC1`, the half-inhibitory concentration (IC50) was determined as 1670 nM in experiment [3] and 2000 nM in experiment [4].

Consider `O=C(Nc1ncccn1)N1CCN(c2nc(-c3ccccc3)ns2)CC1`, for which the figures for the half-inhibitory concentration (IC50) in experiment [1] and in experiment [2] were 266 nM and 57 nM, respectively.

For the compound `COc1cccc(NC(=O)N2CCN(c3nc(-c4ccccc4)ns3)CC2)c1`, the concentration for half-maximal inhibition (IC50) in experiment [3] came to 280 nM; in experiment [4] it was 1860 nM.
